High-throughput results deposited in PubChem BioAssay by The Scripps Research Institute Molecular Screening Center.
Hits are enriched below; roughly 3.1% of the tested compounds scored in any of these assays.
LEDGF integ inh: blocks HIV-1 LEDGF/p75-dependent DNA integration. TR-FRET IN-LEDGF/p75 DNA integration, Eu/Cy5. inhibition, % at 3.7 µM. hit rate 0.64% among 370,000. AID 743269;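 active means inhibition above the screen-wide mean plus 3 SD, cut at about 13% in these data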;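 further: signal is the Cy5 over europium emission ratio at 671 and 618 nm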
ABHD5-PLIN5 inh: ABHD5-PLIN5 protein interaction inhibition | AID 602281 | Q00G26+Q8WTS1 | hit rate 0.78% among 360,000 | inhibition, % at 4 µM | Split G. princeps luciferase complementation, luminescence, 4 h;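 active means inhibition above the mean inhibition across every tested compound plus 3 SD, cut at about 22% in these data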
UHRF1 binding: UHRF1 methyl-DNA binding inhibition | Q96T88 | UHRF1 binding to methylated oligo, TR-FRET | inhibition, % at 4.4 µM | hit rate 0.75% among 370,000 | AID 687016; in the data active means inhibition above about 21%;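 further: UHRF1 SRA domain binding a hemimethylated CpG hairpin DNA probe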
PRMT1 FP inh: blocks human protein arginine methyltransferase 1; hit rate 1.3% among 370,000; AID 652257; recombinant PRMT1, activity-based probe fluorescence polarization; Q99873; inhibition, % at 2.79 µM;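 active means inhibition above about 21% made by adding two undisclosed values, limit read from the data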
Target sequence (Q99873 whole entry, looked up): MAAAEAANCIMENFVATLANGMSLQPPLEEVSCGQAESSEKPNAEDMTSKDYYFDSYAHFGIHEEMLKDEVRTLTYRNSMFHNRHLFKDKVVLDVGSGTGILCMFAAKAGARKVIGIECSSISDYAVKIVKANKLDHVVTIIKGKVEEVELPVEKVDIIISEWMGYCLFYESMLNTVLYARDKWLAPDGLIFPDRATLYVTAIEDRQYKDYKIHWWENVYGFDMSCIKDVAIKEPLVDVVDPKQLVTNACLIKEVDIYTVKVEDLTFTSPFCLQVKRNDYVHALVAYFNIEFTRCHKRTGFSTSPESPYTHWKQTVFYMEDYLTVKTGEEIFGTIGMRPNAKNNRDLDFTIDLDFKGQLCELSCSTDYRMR
MBD2 inh: inhibitors of human MBD2 binding to methylated oligonucleotide; Q9UBB5; TR-FRET; inhibition, % at 4.4 µM; hit rate 0.31% among 370,000; AID 686964; in the data active means inhibition above about 13%
RBBP9 inhibitor: blocks human serine hydrolase RBBP9; hit rate 0.2% among 220,000; AID 1515; inhibition, % at 7.94 µM; recombinant RBBP9, FP-Rh probe fluorescence polarization; O75884;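 active means inhibition above the campaign mean of all tested compounds plus 3 SD, cut at about 14% in these data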
Target sequence (O75884 whole entry, looked up): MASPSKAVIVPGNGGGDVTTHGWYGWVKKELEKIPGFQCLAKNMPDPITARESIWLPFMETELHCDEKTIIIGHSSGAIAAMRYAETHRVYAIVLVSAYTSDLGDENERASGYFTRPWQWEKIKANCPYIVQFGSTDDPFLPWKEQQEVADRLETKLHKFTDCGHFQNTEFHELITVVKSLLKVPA
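System: RBBP9 protein | Quantity: 2.5 µM RBBP9 dispensing solution, before mixing | Reagent: FP-Rh probe, 375 nM dispensing solution | Timing: Enzyme-compound preincubation 30 min, then probe labeling 45 min, 25 °C | Measured by: Fluorescence polarization | Read-out: % inhibition | Replication: One well per compound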
PRMT1 inh conf: confirmation of human PRMT1 inhibitors; shares compounds with PRMT1 FP inh; recombinant His-PRMT1, activity-based probe fluorescence polarization; inhibition, % at 2.79 µM; hit rate 42% among 3,300;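 active means mean inhibition across replicates above the hit cutoff derived for the earlier primary screen, cut at about 22% in these data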
Numbers stand for hits; – = inactive; · = no result shown.

SMILES | LEDGF integ inh | ABHD5-PLIN5 inh | UHRF1 binding | PRMT1 FP inh | MBD2 inh | RBBP9 inhibitor | PRMT1 inh conf
CCO[C@H]1OC(C(N)=O)=C[C@@H](c2ccccc2)[C@@H]1CCCO | – | – | – | 73.1 | – | – | –
CC(C)=CC(=O)OCC(=O)Nc1ccc(SC(F)F)cc1 | – | – | – | – | – | – | ·
Cc1ccnc(N=O)c1 | – | – | – | 45 | – | · | 55
COc1ccc(NC(=O)C(c2ccncc2)n2c(=O)c(-c3ccco3)nc3ccccc32)cc1 (stereo not drawn) | – | – | – | – | – | · | ·
O=S1(=O)CC(O)C(O)CS1 (stereo not drawn) | – | – | – | 81 | – | · | 85
CCOC(=O)C1=CCN(S(=O)(=O)c2ccc(Br)cc2)C1c1cccc(Cl)c1 (stereo not drawn) | – | · | – | – | – | · | ·
Cc1ccc2nc3c(cc2c1)CN(Cc1ccco1)C(=NCC1CCCO1)S3 (stereo not drawn) | – | – | – | – | – | – | ·
Cc1ccc(NC(=O)CSc2ccc(-c3cccnc3)nn2)c(C)c1 | – | – | – | 50.8 | – | · | –
COc1ccc(CCN(C)C2CC(=O)N(c3ccccc3)C2=O)cc1OC (stereo not drawn) | – | – | – | 45.6 | – | – | –
Clc1ccc(OCc2nn3c(C4CCCCC4)nnc3s2)cc1 | – | – | – | 27 | – | – | –
C=CCSC1=C(C#N)C(c2ccc(OCC)cc2)CC(=O)N1 (stereo not drawn) | – | – | – | 28.8 | – | – | –
CC(=O)c1sc2nsc(SCCN3CCCCC3)c2c1N | – | – | – | 27 | – | – | –
COc1ccc(S(=O)(=O)N2CCOCC2)cc1NC(=O)CSc1nnc(C2CC2)n1C | – | – | – | – | – | · | ·
O=C1/C(=C/c2cccnc2)Sc2ccccc21 | – | – | – | 46.5 | – | – | –
CCN(CC)c1ccc2cc(-c3nc(-c4ccc(OC)cc4)cs3)c(=O)oc2c1 | – | · | – | 45 | – | – | 78
Cc1ccc(/C=C/C(=O)Nc2cccc(S(=O)(=O)N3CCOCC3)c2)o1 | – | – | – | 35.9 | – | – | –
Cc1ccc(N=C2NC(=O)S/C2=C\c2ccco2)cc1 | – | – | – | – | – | – | ·
CC1CC2=C(NC(=S)NC2c2ccccc2F)/C(=C/c2ccccc2F)C1 (stereo not drawn) | – | – | – | 49.5 | – | – | –
O=C(CSc1nc(NS(=O)(=O)c2ccccc2)cc(=O)[nH]1)Nc1ccccc1Cl | – | – | – | 29 | – | · | –
COc1ccc(C(C(=O)Nc2c(C)cccc2C)n2c(=O)c(-c3ccccc3)nc3ccccc32)cc1 (stereo not drawn) | – | – | – | – | – | · | ·
O=C(O)CCc1ccc(-c2ccccc2)n1Cc1ccco1 | 18.3 | – | – | 33.0 | – | – | –
CCCCN1C(=O)N2Cc3ccc(C)cc3C2CS1(=O)=O (stereo not drawn) | – | · | – | – | – | · | ·
CN(CCO)c1cccc2c1S(=O)(=O)N(Cc1cn(Cc3ccccc3C(F)(F)F)nn1)Cc1ccccc1O2 | – | · | – | – | – | · | ·
COc1ccc(-n2c(COc3ccccc3)nnc2SCc2nc3ccccc3[nH]2)cc1 | – | · | – | – | – | · | ·
C=CCOc1cccc(C2C(C(=O)c3ccc(C)o3)=C(O)C(=O)N2c2nccs2)c1 (stereo not drawn) | – | – | – | 63 | – | – | 38
SMILES | LEDGF integ inh | ABHD5-PLIN5 inh | UHRF1 binding | PRMT1 FP inh | MBD2 inh | RBBP9 inhibitor | PRMT1 inh conf
CCCC/C=C1/[C@@H](CC)N(Cc2ccc(OC)cc2OC)C2=N[C@@H](c3ccccc3)CC(=O)N21 | – | · | – | – | – | · | ·
O=C(Cc1c[nH]c2ccccc12)Nc1ccc(Nc2cccnc2)c(-c2ccc(OC(F)(F)F)cc2)c1 | – | · | – | – | – | · | ·
Cn1cccc([N+](=O)[O-])c1=O | – | – | – | – | – | · | ·
CC(=O)N(C)C[C@@H]1OCc2ccccc2-c2c(n(C)c3ccccc23)C(=O)N([C@@H](C)CO)C[C@@H]1C | – | · | – | – | – | · | ·
COc1ccc(N2C(=O)CC(N(C)CCc3ccc(OC)c(OC)c3)C2=O)cc1 (stereo not drawn) | – | – | – | 47.6 | – | – | –
CC(C)CNC(=O)OCc1cn(Cc2cc(F)cc(F)c2)nn1 | – | · | – | – | – | · | ·
Cc1ccc(O)c(C(=O)c2cc(C#N)c(=O)n(-c3nccs3)c2)c1 | – | – | – | 39.4 | – | – | 31.4
Cc1nnc(N2C(=O)C(O)=C(C(=O)c3ccco3)C2c2ccc(F)cc2)s1 (stereo not drawn) | – | – | – | 40 | – | – | –
COc1ccccc1/C=C/C=N/n1c(-c2cc(-c3ccccc3)n[nH]2)n[nH]c1=S | – | – | – | 26 | – | – | 23
Cc1ccc(O)c(C=Nc2cc(C)ccc2O)c1 | · | – | · | · | · | – | ·
CO[C@@]1(NC(=O)C2SC(=C(C(N)=O)C(=O)O)S2)C(=O)N2C(C(=O)O)=C(CSc3nnnn3C)CS[C@@H]21 (stereo partly drawn) | – | – | – | 37.4 | – | · | –
Cc1[nH]nc2c1C1(CCN(Cc3ccccc3)CC1)C(C#N)=C(N)O2 | – | – | – | 34 | – | – | –
CC1(C)CC(=O)C2=C(C1)N(CC1CCCO1)C(=O)C2(O)C(F)(F)F (stereo not drawn) | – | – | – | – | – | – | ·
CCOc1ccc(-n2c(SCC(=O)Nc3ccc4cn[nH]c4c3)nnc2-c2ccncc2)cc1 | – | · | – | – | – | · | ·
O=C(CSc1nc2cc(S(=O)(=O)N3CCOCC3)ccc2o1)NC1CCCc2ccccc21 (stereo not drawn) | – | – | – | 29.5 | – | – | 25.0
Cc1ccc(C2C(C(=O)c3cccs3)=C(O)C(=O)N2c2nnc(C)s2)cc1 (stereo not drawn) | – | – | – | 69 | – | – | 36
C[C@@H]1Cc2[nH][nH]c(=O)c2[C@H](c2ccc(Cl)cc2)O1 | – | – | – | – | – | · | ·
CC(=O)N1CCC2(CC1)CC(=O)c1cc(Cl)ccc1O2 | – | – | – | – | – | · | ·
COc1ccc(-n2c(=O)cc(N3CCOCC3)[nH]c2=O)cc1 | – | – | – | – | – | – | ·
C=CCN1[C@@H](CC(C)C)COc2cc(N3CCSCC3)ccc2S1(=O)=O | – | · | – | – | – | · | ·
Cc1[nH]c(SCC(=O)Nc2cc(S(C)(=O)=O)ccc2Cl)nc1Cc1ccccc1 | – | – | – | 26 | – | · | –
COc1cccc(CNCCc2c[nH]c3ccccc23)c1OCc1ccc(F)cc1 | – | – | – | – | – | – | ·
Cc1c(Nc2cc(Cl)c3nonc3c2[N+](=O)[O-])c(=O)n(-c2ccccc2)n1C | – | – | – | 59 | – | – | 58
COc1ccc(C2CC(c3cccs3)=NN2S(C)(=O)=O)cc1 (stereo not drawn) | – | – | – | – | – | – | ·
COc1ccc(C2C(C(=O)c3cccs3)=C(O)C(=O)N2c2cccc(C)n2)cc1 (stereo not drawn) | – | – | – | – | – | – | ·
COC(=O)C1=C(C)N(C)C(=NCc2ccc(OC)cc2)NC1c1cccc(Cl)c1 (stereo not drawn) | – | · | – | – | – | · | ·
